E-selectin induc: E-selectin induction in HUVECs, primary screen, imaging, HUVEC, immunofluorescence imaging, single point | P16581 | normalized: neutral wells 0, TNF-alpha wells 100 | activation, % at 7.58 µM | actives 0.37% (n = 260,000) | AID 686992, 2013;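 active = mean E-selectin-positive cell signal at least 10% of the positive control, reached in at least 60% of replicates, without over 20% cell loss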
Target sequence (P16581 whole entry, looked up): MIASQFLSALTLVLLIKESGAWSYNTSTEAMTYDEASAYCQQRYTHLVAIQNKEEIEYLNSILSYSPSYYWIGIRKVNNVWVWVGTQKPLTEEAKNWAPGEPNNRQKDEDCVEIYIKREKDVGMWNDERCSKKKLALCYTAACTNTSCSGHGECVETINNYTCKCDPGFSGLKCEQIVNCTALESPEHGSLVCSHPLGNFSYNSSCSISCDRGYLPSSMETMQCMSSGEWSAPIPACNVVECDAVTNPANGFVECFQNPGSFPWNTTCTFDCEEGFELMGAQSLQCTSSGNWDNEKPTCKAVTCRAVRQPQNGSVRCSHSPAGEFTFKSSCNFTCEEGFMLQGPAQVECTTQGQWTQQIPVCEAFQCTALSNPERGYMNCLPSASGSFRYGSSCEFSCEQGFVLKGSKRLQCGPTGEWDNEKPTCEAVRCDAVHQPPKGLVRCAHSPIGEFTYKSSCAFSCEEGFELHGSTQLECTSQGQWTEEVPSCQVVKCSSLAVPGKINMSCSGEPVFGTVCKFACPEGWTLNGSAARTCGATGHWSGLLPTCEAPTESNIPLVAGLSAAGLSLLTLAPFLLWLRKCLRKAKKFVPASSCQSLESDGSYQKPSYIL
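Assay system: HUVEC primary endothelial cells. Input: 3,000 HUVEC seeded per well. Doses: one compound dose added by pin transfer. Read-out basis: % PE-positive cells. Benchmarks: TNF-alpha high, DMSO low. Detection: immunofluorescence imaging. Buffer or medium: EGM-2, gelatin.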
Cneo AK release: Cryptococcus neoformans cell lysis inducers, primary screen, AK release luminescence, single concentration; C. neoformans lysis, adenylate kinase release luminescence, 4 h; normalised: neutral wells 0, clomiphene wells 100; lysis activity, % at 15 µM; actives 0.2% (n = 360,000); AID 651654, 2012;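 active = mean lysis activity across replicates of at least 80%, whatever share of replicates individually reach that level; inactive = mean lysis activity below 80%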
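Assay system: log-phase C. neoformans yeast / Quantity: yeast cell density of 5 × 10^6 cells/mL / Medium: fresh YPD growth medium / Compound: single dose / Timing: static 4 h at 37 °C with compound, 1 h detection / Measured by: adenylate kinase release luminescence / Read-out: lysis from increased AK signal / Benchmarks: Clomiphene as positive lysis control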
Ecoli rRNA inh: reduced GFP signal of wild-type E. coli, primary screen, bacterial rRNA inhibitor project, GFP/RFP fluorescence, OD600, single point | E. coli WT GFP vs humanized-ribosome RFP mutants, 24 h; active compounds read low; DMSO median 0, no signal -100 | GFP signal change (wild-type ribosome), % (no concentration beside the values) | actives 1.6% (n = 350,000) | AID 720706, 2013;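 active = significant combined selectivity score with lowered wild-type GFP, culture density cut under 30%, mutant RFP and density less affected; inactive = any of these conditions unmet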
miR-122 sensor: miR-122 Renilla sensor signal increase in Huh7, primary screen, miR-122 inhibitor project, cell-based, single point, plate reader; Huh7 miR-122 Renilla luciferase sensor, 48 h; neutral wells = 0, positive control = 100; activation (reporter increase), % at 12.5 µM; actives 0.3% (n = 340,000);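 active = mean replicate activation score at least 90 and every replicate individually at or above 90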;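 also: higher luciferase means less miR-122 activity so hits act as miR-122 inhibitors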
DENV2 CPE: inhibitors of DENV2 cytopathic effect, primary screen, cell-based, plate reader, single concentration. DENV2-infected cells, cytopathic effect rescue. actives 1.7% (n = 350,000). CPE inhibition, % at 9.99 µM. AID 651640, 2012; in the data active = CPE inhibition above about 20%, passing the limit was not always enough; tested in BHK-21 cells
Hits are given with their value; ! = a repeat was not active. In the library only some 3.1% were active in any assay of this set; here they are far more common.

Screening C[C@@H]1CN([C@@H](C)CO)C(=O)Cc2cc(NC(=O)CCCCCC(=O)Nc3ccccc3N)ccc2O[C@H]1CN(C)C returned E-selectin induc inactive, Cneo AK release inactive, Ecoli rRNA inh inactive, miR-122 sensor inactive and DENV2 CPE inconclusive.
Screening O=C(C[C@@H]1C=C[C@@H](NC(=O)CN2CCOCC2)[C@H](CO)O1)NC1CCC1 returned E-selectin induc inactive, Cneo AK release inactive, Ecoli rRNA inh inactive and DENV2 CPE inactive.
Screening C[C@@H]1CN([C@H](C)CO)C(=O)c2cc(NC(=O)NC3CCCCC3)ccc2O[C@@H]1CN(C)C(=O)Nc1ccc(F)cc1 returned E-selectin induc inactive, Cneo AK release inactive, Ecoli rRNA inh inactive, miR-122 sensor inactive and DENV2 CPE 40.1.
`O=C(C[C@H]1CC[C@H]2[C@@H](COC[C@H](O)CN2C(=O)Nc2ccccc2)O1)NCCc1ccncc1` gave E-selectin induc inactive, Cneo AK release inactive, Ecoli rRNA inh inactive, miR-122 sensor inactive and DENV2 CPE 52.8.
Screening C=CC[C@H](CC(=O)NCCO)C(=O)NCCOC(=O)[C@@H](CC=C)Cc1ccc(F)cc1 returned E-selectin induc inactive, Cneo AK release inactive, Ecoli rRNA inh inactive, miR-122 sensor inactive and DENV2 CPE 47.
Screening O=C(NCC[C@H]1CC[C@H](NS(=O)(=O)c2ccccc2)[C@@H](CO)O1)c1ccc2c(c1)OCO2 returned E-selectin induc inactive, Cneo AK release inactive, Ecoli rRNA inh inactive and DENV2 CPE inactive.
For O=C(NCc1ccc(F)cc1)c1ccccc1OCc1ccccc1 the results were Cneo AK release inactive, Ecoli rRNA inh -37.5 and miR-122 sensor inactive.
CC(=O)NCCCC(=O)NN1C(=S)N(Cc2ccccc2)C(=O)C1CC(=O)Nc1cccc(C)c1 (stereo not drawn) was read as Ecoli rRNA inh -22 and DENV2 CPE inactive.
For O=C(N[C@H]1CC[C@H](CCNC(=O)C2CCCCC2)O[C@@H]1CO)c1ccncc1 the results were E-selectin induc inactive, Cneo AK release inactive, Ecoli rRNA inh inactive and DENV2 CPE 28.
Screening COc1ccc(/C=N/NC(=O)CCSc2nc3ccccc3s2)cc1 returned Ecoli rRNA inh -26 and DENV2 CPE inactive.
COc1ccc(NC(=O)Nc2ccc3c(c2)C(=O)N([C@H](C)CO)C[C@H](C)[C@H](CN(C)C(=O)NC(C)C)OCCCC[C@H](C)O3)cc1 was read as Cneo AK release inactive, Ecoli rRNA inh inactive, miR-122 sensor inactive and DENV2 CPE 33.
`Cc1[nH]c2ccccc2c1C(=O)CSc1nc2ccccc2[nH]1` gave Cneo AK release inactive, Ecoli rRNA inh -28, miR-122 sensor inactive and DENV2 CPE inactive.
C[C@@H]1CCCCO[C@H](CN(C)Cc2ccncc2)[C@@H](C)CN([C@H](C)CO)C(=O)c2cc(N(C)C)ccc2O1 was read as E-selectin induc inactive, Cneo AK release 110, Ecoli rRNA inh inactive, miR-122 sensor inactive and DENV2 CPE inactive.
`COc1ccc(-c2cc(C(=O)NN)[nH]n2)cc1OC` gave E-selectin induc inactive and Ecoli rRNA inh -22.
`COc1ccccc1NC(=O)N1C[C@@H]2N[C@H](C1)C2c1ccc(-c2ccc(C#N)cc2)cc1` (stereo partly drawn) gave E-selectin induc inactive, Ecoli rRNA inh inactive and DENV2 CPE inactive.
Screening Cc1ccc2ccccc2c1CSc1nc(N)nc2c1ncn2CC(C)C returned E-selectin induc inactive, Ecoli rRNA inh -29.8, miR-122 sensor inactive and DENV2 CPE inactive.
CCOC(=O)OC[C@@H]1[C@@H]2NC(=O)N(C)[C@@]1(COCc1ccc(OC)cc1)Oc1ccccc12 was read as Cneo AK release inactive and DENV2 CPE inactive.
`Cc1ccc(C(=O)NCCc2cc3ccc(C)c(C)c3[nH]c2=O)cc1[N+](=O)[O-]` gave Ecoli rRNA inh inactive and DENV2 CPE 50.
For C[C@H](CO)N1C[C@H](C)[C@H](CN(C)C(=O)Nc2ccccc2)Oc2ncc(C#Cc3ccc(C(F)(F)F)cc3)cc2C1=O the results were Cneo AK release inactive, miR-122 sensor inactive and DENV2 CPE inactive.
Cc1ccc2nc(SCC(=O)c3ccc4c(c3)OCO4)[nH]c2c1 was read as Cneo AK release inactive, Ecoli rRNA inh -23 and miR-122 sensor inactive.
`[O-][n+]1cccc2ncc3cscc3c21` gave E-selectin induc 431, Cneo AK release inactive, Ecoli rRNA inh inactive and miR-122 sensor inactive.
Screening Cc1cccc(-c2ccc([C@@H]3[C@@H](CO)N4CCCCN(C(=O)c5ccncc5)C[C@H]34)cc2)c1 returned E-selectin induc inactive, Cneo AK release inactive, Ecoli rRNA inh inactive, miR-122 sensor inactive and DENV2 CPE inactive.
For COc1cc(CNCc2ccccn2)ccc1OCc1cccc(Cl)c1 the results were Cneo AK release inactive, Ecoli rRNA inh -41 and miR-122 sensor inactive.
For Cc1cc(C(=O)Nc2cccc3c2O[C@@H](CN(C)S(=O)(=O)c2ccccc2)[C@H](C)CN([C@@H](C)CO)C3=O)n(C)n1 the results were E-selectin induc inactive, Cneo AK release inactive, Ecoli rRNA inh inactive, miR-122 sensor inactive and DENV2 CPE inactive.
`COc1ccc(-c2cnc3c(c2)C(=O)N([C@H](C)CO)C[C@H](C)[C@@H](CN(C)S(=O)(=O)c2ccc(OC)cc2)O3)cc1` gave E-selectin induc inactive, Ecoli rRNA inh inactive and miR-122 sensor inactive.
Screening C[C@@H]1CCCCO[C@H](CN(C)CC2CCCCC2)[C@H](C)CN([C@H](C)CO)C(=O)c2cc(NS(=O)(=O)c3cccs3)ccc2O1 returned E-selectin induc inactive, Cneo AK release inactive, Ecoli rRNA inh inactive, miR-122 sensor inactive and DENV2 CPE inactive.
O=C1NC[C@@H](CCCCN2C[C@H](Cc3ccc(O)cc3)N(CCc3ccccc3)C(=O)C2=O)N(CC2CCCCC2)C1=O was read as Ecoli rRNA inh inactive and DENV2 CPE inactive.
Cc1cccnc1NC(=O)c1cccc(S(=O)(=O)N2CCCC2)c1 was read as Cneo AK release inactive, Ecoli rRNA inh inactive, miR-122 sensor inactive and DENV2 CPE 31.

Compound activity (PubChem)
